Measured values from different studies.
Compare with care: the assays were run in different laboratories.
Target: Serine/threonine-protein kinase TBK1 (TBK1, Homo sapiens, UniProt Q9UHD2)
One construct used (Q9UHD2 1-729): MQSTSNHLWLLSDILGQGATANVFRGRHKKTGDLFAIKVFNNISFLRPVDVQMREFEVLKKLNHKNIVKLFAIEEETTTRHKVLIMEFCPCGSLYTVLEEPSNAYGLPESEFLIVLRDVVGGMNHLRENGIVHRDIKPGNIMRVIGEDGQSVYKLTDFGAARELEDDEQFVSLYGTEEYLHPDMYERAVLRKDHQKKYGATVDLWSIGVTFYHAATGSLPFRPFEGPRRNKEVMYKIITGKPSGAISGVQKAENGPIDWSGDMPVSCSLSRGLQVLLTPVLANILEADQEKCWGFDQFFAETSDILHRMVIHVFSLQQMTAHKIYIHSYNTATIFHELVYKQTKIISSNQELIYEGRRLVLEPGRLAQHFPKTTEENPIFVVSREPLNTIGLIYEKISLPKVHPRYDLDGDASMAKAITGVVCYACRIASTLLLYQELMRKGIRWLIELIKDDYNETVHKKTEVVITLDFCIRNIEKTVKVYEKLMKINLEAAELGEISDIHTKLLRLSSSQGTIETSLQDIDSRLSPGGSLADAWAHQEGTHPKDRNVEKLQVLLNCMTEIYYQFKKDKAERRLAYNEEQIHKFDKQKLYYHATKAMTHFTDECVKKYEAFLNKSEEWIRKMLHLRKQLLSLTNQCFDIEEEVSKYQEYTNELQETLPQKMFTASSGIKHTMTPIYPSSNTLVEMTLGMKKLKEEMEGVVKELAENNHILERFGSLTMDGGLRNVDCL

SMILES	test	setting	measurement	result
COc1ccc2[nH]c3c4[nH]c5ccc(OC)cc5c4c4c(c3c2c1)C(=O)NC4=O	binding	1 µM	remaining binding	59%
Cc1cc(O)c(-c2ccc([C@@H](C)CN(C)C)cc2)c2c1[nH]c(=O)c1sccc12	enzyme activity, inhibitor	0.1 µM	inhibition	-4.68%
CCCCC(=O)Nc1ccc(-c2ccc3ncn(CCC)c(=O)c3c2)cn1	binding, competition with immobilised ligand	0.5 µM	remaining binding	100%
C[C@H]1CC[C@H](n2c3cnccc3c3cnc(Nc4ccc5c(n4)CCN(C(=O)CO)C5)nc32)CC1	cell-free assay	1 µM	remaining signal	100%
CC#CC(=O)N1CCC[C@H]1c1nc(-c2ccc(C(=O)Nc3ccccn3)cc2)c2c(N)nccn12	enzyme activity, inhibitor	1 µM	inhibition	5%
C#Cc1cc(-c2cc(Nc3nc(N[C@@H](C)c4ccc(F)cn4)ncc3Cl)n[nH]2)ccc1C=O	enzyme activity, inhibitor	0.2 µM	inhibition	5.56%
C=CC(=O)N1CCC([C@@H]2CCNc3c(C(N)=O)c(-c4ccc(Oc5ccccc5)cc4)nn32)CC1	enzyme activity, inhibitor	1 µM	inhibition	15%
CC(C)S(=O)(=O)c1ccc2nccc(Nc3ccc4sc(C5CCCC5)nc4c3)c2c1	enzyme activity, inhibitor	1 µM	activity vs control	114%
